Laboratory results: publication PMC3715850 (Nature Communications, 2013)
Read-outs that look alike come from different tables or passages of the source.

How the values were obtained:
Type in all cases: binding
[1] = molecular target: E710A (Escherichia coli, UniProt P00582, C907S/D424A/E710A/K550C/L744C); conditions: for occupancy of the closed conformation: 1 mM dNTP
In short: (§1)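 Doubly labelled Klenow fragment (<100 pM) with DNA, titrated with nucleotide in 40 mM HEPES-NaOH pH 7.3, 10 mM MgCl2, 1 mM DTT, 100 μg ml−1 BSA, 5% glycerol, 1 mM mercaptoethylamine. Read by confocal alternating-laser excitation (532/638 nm) at ~22 °C. Stoichiometry-filtered E* histograms fitted as double Gaussians (σ≤0.07). Low-FRET peak shift and high-FRET fraction globally fitted for K0, K1, K2; Kd1=1/K1, Kd2=1/(K1K2).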

[2] = molecular target: Y766A (Escherichia coli, UniProt P00582, C907S/D424A/K550C/L744C/Y766A); conditions: template G (DNA2); listed as G-dCTP
In short: as §1

[3] = molecular target: T1, wt KF (Escherichia coli, UniProt P00582, C907S/D424A/K550C/L744C); conditions: for free energy of closed complex relative to partially closed state, ΔrG(IN/CN) / free energy of partially closed state relative to open binary complex, ΔrG(O/IN): template A; for free energy of partially closed state relative to open binary complex, ΔrG(O/IN): nucleotide concentrations in E. coli (dTTP 120 μM, dGTP 60 μM)
In short: as §1

[4] = molecular target: T1, wt KF; experiment: Single-molecule FRET nucleotide titration in the absence of DNA; conditions: no DNA
In short: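 Polymerase without DNA: doubly labelled protein (<100 pM) titrated with nucleotide in HEPES-NaOH pH 7.3 buffer with 10 mM MgCl2, at ~22 °C by confocal alternating-laser excitation smFRET. O and C denote unliganded-protein states. Double-Gaussian fits of stoichiometry-filtered E* histograms; low-FRET peak shift and high-FRET fraction fitted globally for K0, K1, K2, with Kd1=1/K1.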

[5] = molecular target: T1, wt KF; experiment: Interconversion rates of ternary complexes by PDA and FRET-width analysis; conditions: template A, listed as A-dGTP
[6] = molecular target: Y766F (Escherichia coli, UniProt P00582, C907S/D424A/K550C/L744C/Y766F); conditions: template A (DNA1); listed as A-dTTP
In short: as §1

[7] = ternary complex, saturating nucleotide, PDA

Nc1ncnc2c1ncn2[C@H]1C[C@H](O)[C@@H](COP(=O)(O)OP(=O)(O)OP(=O)(O)O)O1 [dATP]
occupancy of the closed conformation ([1]; template T (DNA3)): 58%
K2 (equilibrium IN to closed CN) ([1]; template T (DNA3), listed as T-dATP): ~ 2

Nc1ccn([C@H]2C[C@H](O)[C@@H](COP(=O)(O)OP(=O)(O)OP(=O)(O)O)O2)c(=O)n1 [dCTP]
occupancy of the closed conformation ([1]; template G (DNA2)): 61%
K2 (equilibrium IN to closed CN) ([1]; template G (DNA2), listed as G-dCTP): ~ 2
K2 (equilibrium IN to closed CN) [2]: 8.9

Nc1nc2c(ncn2[C@H]2C[C@H](O)[C@@H](COP(=O)(O)OP(=O)(O)OP(=O)(O)O)O2)c(=O)[nH]1 [dGTP]
free energy of closed complex relative to partially closed state, ΔrG(IN/CN) [3]: +6 kJ mol^−1
free energy of partially closed state relative to open binary complex, ΔrG(O/IN) [3]: -0.17 kcal/mol
K2 (equilibrium IN to closed CN) [4]: < 0.2
rate of the O-to-IN transition ([5]; at 60 μM dGTP (E. coli concentration), K1·kIN→O·[N]): 390 s⁻¹
kCN→IN (closed to partially closed) [5, 7]: 45 s⁻¹
kIN→CN (partially closed to closed) [5, 7]: 3 s⁻¹

Cc1cn([C@H]2C[C@H](O)[C@@H](COP(=O)(O)OP(=O)(O)OP(=O)(O)O)O2)c(=O)[nH]c1=O [dTTP]
free energy of closed complex relative to partially closed state, ΔrG(IN/CN) [3]: -0.96 kcal/mol
molecules in closed conformation (occupancy) ([3]; template A (DNA1), 1 mM nucleotide): ~ 85%
K2 (equilibrium IN to closed CN) ([3]; template A (DNA1), listed as A-dTTP): 6.1
free energy of partially closed state relative to open binary complex, ΔrG(O/IN) [3]: -1.9 kcal/mol
K2 (equilibrium IN to closed CN) [6]: 9.6

Nc1nc2c(ncn2[C@@H]2O[C@H](COP(=O)(O)OP(=O)(O)OP(=O)(O)O)[C@@H](O)[C@H]2O)c(=O)[nH]1 [rGTP]
K2 (equilibrium IN to closed CN) ([3]; template A (DNA1), listed as A-rGTP): < 0.2
